{"source": "ChEMBL document CHEMBL4689842", "about": "“EUbOPEN Chemogenomics Library wave 1” (2021)", "system": "U2OS", "test": "Multiplex assay against U2OS", "format": "toxicity, cell-based", "conditions": "human", "method_in_brief": "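Live cells were stained at seeding with Hoechst33342, BioTracker Green Microtubule Cytoskeleton Dye, MitoTracker Red and Annexin V Alexa Fluor 680, then imaged on a CQ1 microscope at 37°C and 5% CO2 after compound addition. CellPathfinder machine-learning gating split cells into Hoechst high-intensity objects or normal cells. Normal cells were split into healthy, pyknosed or fragmented nuclei, and pyknosed cells into mitotic or apoptotic. Tubulin, mitochondrial-mass and membrane-permeability phenotypes are per cents of healthy-nucleus cells.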", "key": {"[1]": {"conditions": "12 h, 1 µM, compound concentration 1 uM, replicate 1"}, "[2]": {"conditions": "12 h, 1 µM, compound concentration 1 uM, replicate 2"}, "[3]": {"conditions": "12 h, 10 µM, compound concentration 10 uM, replicate 1"}, "[4]": {"conditions": "12 h, 10 µM, compound concentration 10 uM, replicate 2"}, "[5]": {"conditions": "24 h, 1 µM, compound concentration 1 uM, replicate 1"}, "[6]": {"conditions": "24 h, 1 µM, compound concentration 1 uM, replicate 2"}, "[7]": {"conditions": "24 h, 10 µM, compound concentration 10 uM, replicate 1"}, "[8]": {"conditions": "24 h, 10 µM, compound concentration 10 uM, replicate 2"}}}
{"smiles": "CCN(CC)CCCCNc1ncc2cc(-c3cc(OC)cc(OC)c3)c(NC(=O)NC(C)(C)C)nc2n1", "note": "[PD-173074]", "values": [{"measurement": "Population Apoptotic (%)", "setting": "[1]", "value": 53, "unit": "%"}, {"measurement": "Population Fragmented Nuclei (%)", "setting": "[1]", "value": 27, "unit": "%"}, {"measurement": "Population Healthy Nuclei (%)", "setting": "[1]", "value": 4, "unit": "%"}, {"measurement": "Population Hoechst High Intensity Objects (%)", "setting": "[1]", "value": 56, "unit": "%"}, {"measurement": "Population Membrane Permeable-Phenotype (%)", "setting": "[1]", "value": 66, "unit": "%"}, {"measurement": "Population Mitochondria Different-Phenotype (%)", "setting": "[1]", "value": 16, "unit": "%"}, {"measurement": "Population Mitotic Cells (%)", "setting": "[1]", "value": 46, "unit": "%"}, {"measurement": "Population Normal (%)", "setting": "[1]", "value": 43, "unit": "%"}, {"measurement": "Population Pyknosed Nuclei (%)", "setting": "[1]", "value": 67, "unit": "%"}, {"measurement": "Population Tubulin-Different-Phenotype (%)", "setting": "[1]", "value": 33, "unit": "%"}, {"measurement": "Total Cell Count", "setting": "[1]", "value": 280}, {"measurement": "Population Apoptotic (%)", "setting": "[2]", "value": 54, "unit": "%"}, {"measurement": "Population Fragmented Nuclei (%)", "setting": "[2]", "value": 31, "unit": "%"}, {"measurement": "Population Healthy Nuclei (%)", "setting": "[2]", "value": 11, "unit": "%"}, {"measurement": "Population Hoechst High Intensity Objects (%)", "setting": "[2]", "value": 55, "unit": "%"}, {"measurement": "Population Membrane Permeable-Phenotype (%)", "setting": "[2]", "value": 64, "unit": "%"}, {"measurement": "Population Mitochondria Different-Phenotype (%)", "setting": "[2]", "value": 29, "unit": "%"}, {"measurement": "Population Mitotic Cells (%)", "setting": "[2]", "value": 45, "unit": "%"}, {"measurement": "Population Normal (%)", "setting": "[2]", "value": 44, "unit": "%"}, {"measurement": "Population Pyknosed Nuclei (%)", "setting": "[2]", "value": 57, "unit": "%"}, {"measurement": "Population Tubulin-Different-Phenotype (%)", "setting": "[2]", "value": 47, "unit": "%"}, {"measurement": "Total Cell Count", "setting": "[2]", "value": 186}, {"measurement": "Population Fragmented Nuclei (%)", "setting": "[3]", "value": 20, "unit": "%"}, {"measurement": "Population Healthy Nuclei (%)", "setting": "[3]", "value": 52, "unit": "%"}, {"measurement": "Population Hoechst High Intensity Objects (%)", "setting": "[3]", "value": 19, "unit": "%"}, {"measurement": "Population Membrane Permeable-Phenotype (%)", "setting": "[3]", "value": 39, "unit": "%"}, {"measurement": "Population Mitochondria Different-Phenotype (%)", "setting": "[3]", "value": 27, "unit": "%"}, {"measurement": "Population Normal (%)", "setting": "[3]", "value": 80, "unit": "%"}, {"measurement": "Population Pyknosed Nuclei (%)", "setting": "[3]", "value": 26, "unit": "%"}, {"measurement": "Population Tubulin-Different-Phenotype (%)", "setting": "[3]", "value": 92, "unit": "%"}, {"measurement": "Total Cell Count", "setting": "[3]", "value": 206}, {"measurement": "Population Apoptotic (%)", "setting": "[4]", "value": 21, "unit": "%"}, {"measurement": "Population Fragmented Nuclei (%)", "setting": "[4]", "value": 33, "unit": "%"}, {"measurement": "Population Healthy Nuclei (%)", "setting": "[4]", "value": 34, "unit": "%"}, {"measurement": "Population Hoechst High Intensity Objects (%)", "setting": "[4]", "value": 30, "unit": "%"}, {"measurement": "Population Membrane Permeable-Phenotype (%)", "setting": "[4]", "value": 37, "unit": "%"}, {"measurement": "Population Mitochondria Different-Phenotype (%)", "setting": "[4]", "value": 51, "unit": "%"}, {"measurement": "Population Mitotic Cells (%)", "setting": "[4]", "value": 78, "unit": "%"}, {"measurement": "Population Normal (%)", "setting": "[4]", "value": 69, "unit": "%"}, {"measurement": "Population Pyknosed Nuclei (%)", "setting": "[4]", "value": 31, "unit": "%"}, {"measurement": "Population Tubulin-Different-Phenotype (%)", "setting": "[4]", "value": 73, "unit": "%"}, {"measurement": "Total Cell Count", "setting": "[4]", "value": 129}, {"measurement": "Population Apoptotic (%)", "setting": "[5]", "value": 70, "unit": "%"}, {"measurement": "Population Fragmented Nuclei (%)", "setting": "[5]", "value": 17, "unit": "%"}, {"measurement": "Population Healthy Nuclei (%)", "setting": "[5]", "value": 8, "unit": "%"}, {"measurement": "Population Hoechst High Intensity Objects (%)", "setting": "[5]", "value": 60, "unit": "%"}, {"measurement": "Population Membrane Permeable-Phenotype (%)", "setting": "[5]", "value": 71, "unit": "%"}, {"measurement": "Population Mitochondria Different-Phenotype (%)", "setting": "[5]", "value": 28, "unit": "%"}, {"measurement": "Population Mitotic Cells (%)", "setting": "[5]", "value": 29, "unit": "%"}, {"measurement": "Population Normal (%)", "setting": "[5]", "value": 39, "unit": "%"}, {"measurement": "Population Pyknosed Nuclei (%)", "setting": "[5]", "value": 74, "unit": "%"}, {"measurement": "Population Tubulin-Different-Phenotype (%)", "setting": "[5]", "value": 57, "unit": "%"}, {"measurement": "Total Cell Count", "setting": "[5]", "value": 298}, {"measurement": "Population Apoptotic (%)", "setting": "[6]", "value": 71, "unit": "%"}, {"measurement": "Population Fragmented Nuclei (%)", "setting": "[6]", "value": 30, "unit": "%"}, {"measurement": "Population Healthy Nuclei (%)", "setting": "[6]", "value": 15, "unit": "%"}, {"measurement": "Population Hoechst High Intensity Objects (%)", "setting": "[6]", "value": 63, "unit": "%"}, {"measurement": "Population Membrane Permeable-Phenotype (%)", "setting": "[6]", "value": 84, "unit": "%"}, {"measurement": "Population Mitochondria Different-Phenotype (%)", "setting": "[6]", "value": 38, "unit": "%"}, {"measurement": "Population Mitotic Cells (%)", "setting": "[6]", "value": 28, "unit": "%"}, {"measurement": "Population Normal (%)", "setting": "[6]", "value": 36, "unit": "%"}, {"measurement": "Population Pyknosed Nuclei (%)", "setting": "[6]", "value": 53, "unit": "%"}, {"measurement": "Population Tubulin-Different-Phenotype (%)", "setting": "[6]", "value": 69, "unit": "%"}, {"measurement": "Total Cell Count", "setting": "[6]", "value": 168}, {"measurement": "Population Apoptotic (%)", "setting": "[7]", "value": 35, "unit": "%"}, {"measurement": "Population Fragmented Nuclei (%)", "setting": "[7]", "value": 16, "unit": "%"}, {"measurement": "Population Healthy Nuclei (%)", "setting": "[7]", "value": 54, "unit": "%"}, {"measurement": "Population Hoechst High Intensity Objects (%)", "setting": "[7]", "value": 17, "unit": "%"}, {"measurement": "Population Membrane Permeable-Phenotype (%)", "setting": "[7]", "value": 20, "unit": "%"}, {"measurement": "Population Mitochondria Different-Phenotype (%)", "setting": "[7]", "value": 48, "unit": "%"}, {"measurement": "Population Mitotic Cells (%)", "setting": "[7]", "value": 64, "unit": "%"}, {"measurement": "Population Normal (%)", "setting": "[7]", "value": 82, "unit": "%"}, {"measurement": "Population Pyknosed Nuclei (%)", "setting": "[7]", "value": 29, "unit": "%"}, {"measurement": "Population Tubulin-Different-Phenotype (%)", "setting": "[7]", "value": 74, "unit": "%"}, {"measurement": "Total Cell Count", "setting": "[7]", "value": 202}, {"measurement": "Population Apoptotic (%)", "setting": "[8]", "value": 45, "unit": "%"}, {"measurement": "Population Fragmented Nuclei (%)", "setting": "[8]", "value": 26, "unit": "%"}, {"measurement": "Population Healthy Nuclei (%)", "setting": "[8]", "value": 33, "unit": "%"}, {"measurement": "Population Hoechst High Intensity Objects (%)", "setting": "[8]", "value": 21, "unit": "%"}, {"measurement": "Population Membrane Permeable-Phenotype (%)", "setting": "[8]", "value": 18, "unit": "%"}, {"measurement": "Population Mitochondria Different-Phenotype (%)", "setting": "[8]", "value": 52, "unit": "%"}, {"measurement": "Population Mitotic Cells (%)", "setting": "[8]", "value": 54, "unit": "%"}, {"measurement": "Population Normal (%)", "setting": "[8]", "value": 78, "unit": "%"}, {"measurement": "Population Pyknosed Nuclei (%)", "setting": "[8]", "value": 40, "unit": "%"}, {"measurement": "Population Tubulin-Different-Phenotype (%)", "setting": "[8]", "value": 59, "unit": "%"}, {"measurement": "Total Cell Count", "setting": "[8]", "value": 113}]}
